# High-throughput results from PubChem.
# The list is not random: actives were taken first. Their share in the collection is about 3.6%.
# PAFAH1B3 FP inh – PAFAH1B3 enzyme inhibitors, primary screen, biochemical, fluorescence polarization, human; recombinant PAFAH1B3, FP-rhodamine probe; 340,000 compounds, 0.28% hits; AID 492972, 2010; Platelet-activating factor acetylhydrolase IB subunit alpha1 (Homo sapiens), Q15102; inhibition, % at 3.39 µM;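 active = inhibition above the screen-wide average of all tested compounds plus 3 SD, cut at about 25% in these data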
# PAFAH1B2 FP inh – PAFAH1B2 enzyme inhibitors, primary screen, biochemical, fluorescence polarization, human | Platelet-activating factor acetylhydrolase IB subunit alpha2 (Homo sapiens), P68402 | recombinant PAFAH1B2, FP-rhodamine activity probe | inhibition, % at 3.39 µM | 340,000 compounds, 1.2% hits;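 active = inhibition above the mean of all tested compounds plus 3 SD, cut at about 24% in these data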
# IMP-1 inh – IMP-1 metallo-beta-lactamase inhibitors, primary screen, biochemical, epi-absorbance readout, Pseudomonas aeruginosa enzyme | inhibition, % at 5.6 µM | purified IMP-1, nitrocefin hydrolysis, epi-absorbance fluorescence | 290,000 compounds, 0.45% hits | metallo-beta-lactamase IMP-1 (Pseudomonas aeruginosa);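 active = inhibition above the mean plus 3 SD of all compounds in the same screening run, cut at about 4.5% in these data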
#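 System – purified recombinant IMP-1 beta-lactamase · Input – IMP-1 dispensed at 0.2 nM · Timing – 15 min preincubation plus 25 min reaction at 25 °C · Signal – Epi-absorbance fluorescence, 480 nm excitation, 530 nm emission · Measure – percent IMP-1 inhibition derived from blank-referenced optical density · Controls – Enzyme-plus-DMSO low control, enzyme-free DMSO high control · Replication – singlicate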
# pPAFAH inh – pPAFAH enzyme inhibitors, primary screen, biochemical, fluorescence polarization, human; 330,000 compounds, 1.5% hits; AID 463082, 2010; Platelet-activating factor acetylhydrolase (Homo sapiens), Q13093; recombinant pPAFAH, FP-rhodamine probe fluorescence polarization; inhibition, % at 3.39 µM;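 active = inhibition above the mean inhibition across the screen plus 3 SD, cut at about 25% in these data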;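 note: inhibitors block binding of the rhodamine activity-based probe so polarization drops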
# Target sequence (Q13093 whole entry, looked up): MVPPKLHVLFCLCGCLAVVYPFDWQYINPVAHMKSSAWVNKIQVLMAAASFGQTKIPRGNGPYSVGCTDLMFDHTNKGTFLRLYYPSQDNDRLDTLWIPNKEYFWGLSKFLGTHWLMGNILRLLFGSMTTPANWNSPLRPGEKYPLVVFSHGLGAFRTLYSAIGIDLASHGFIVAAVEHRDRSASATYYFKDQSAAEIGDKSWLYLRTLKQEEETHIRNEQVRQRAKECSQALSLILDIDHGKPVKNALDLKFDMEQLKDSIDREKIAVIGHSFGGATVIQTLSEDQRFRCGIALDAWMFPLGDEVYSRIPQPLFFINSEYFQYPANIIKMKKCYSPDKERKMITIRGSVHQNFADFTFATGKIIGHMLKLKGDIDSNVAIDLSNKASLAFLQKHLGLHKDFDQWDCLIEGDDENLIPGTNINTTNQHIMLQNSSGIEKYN
# VIM-2 inh – VIM-2 metallo-beta-lactamase inhibitors, primary screen, biochemical, epi-absorbance readout, Pseudomonas aeruginosa enzyme | purified VIM-2, nitrocefin hydrolysis, epi-absorbance fluorescence | inhibition, % at 5.6 µM | 290,000 compounds, 0.89% hits;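 active = inhibition above the mean of all tested compounds plus 3 SD, cutoff set per screening run, cut at about 7.5% in these data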;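 note: red hydrolysis product quenches plate fluorescence so inhibitors raise well fluorescence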
# PAFAH2 FP inh – PAFAH2 enzyme inhibitors, primary screen, biochemical, fluorescence polarization, human; inhibition, % at 3.39 µM; recombinant PAFAH2, FP-rhodamine activity probe; 340,000 compounds, 0.99% hits;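 active = inhibition above the mean over all tested compounds plus 3 SD, cut at about 30% in these data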;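 note: inhibitors block probe labeling of enzyme so polarization drops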
# pPAFAH FP conf – pPAFAH (PLA2G7) enzyme inhibitors, confirmation, biochemical, fluorescence polarization, human. 2,300 compounds, 72% hits. recombinant pPAFAH, FP-Rh probe fluorescence polarization. inhibition, % at 3.39 µM. shares compounds with pPAFAH inh;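 active = mean inhibition of the triplicate above the hit cutoff set for the earlier primary screen, cut at about 25% in these data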
# Numbers stand for hits; n = inactive; x = not tested or not shown.
SMILES,PAFAH1B3 FP inh,PAFAH1B2 FP inh,IMP-1 inh,pPAFAH inh,VIM-2 inh,PAFAH2 FP inh,pPAFAH FP conf
Cc1cccc(C)c1NC(=O)CSc1nnc(-c2ccco2)c(-c2ccco2)n1,n,n,n,58,n,45,n
COc1ccc2[nH]c(=O)cc(C(=O)O)c2c1,n,n,n,n,n,n,x
C[C@@]12CCC3[C@@](CCC4[C@@]3(C)CCC[C@@]4(C)C(=O)N3CCOCC3)(CC1=O)C2 (some centres not stated),n,n,x,n,x,n,x
Cc1ccc(C(=O)NNCC(=O)Nc2ccc(Cl)cc2F)cc1,n,n,x,n,x,n,x
COCCn1cnc2c1c(=O)[nH]c(=O)n2Cc1ccccc1,n,n,n,n,n,n,x
Cc1ccc(S(=O)(=O)N2CCOCC2)cc1C(=O)NCc1ccccn1,n,n,x,n,x,n,x
O=C(O)CCNc1ccc(NCCC(=O)O)c2c1C(=O)c1ccccc1C2=O,n,n,n,62,n,46,n
COc1cc(/C=C2\CC/C(=C\c3cc(OC)c(O)c(OC)c3)C2=O)cc(OC)c1O,n,n,n,42,n,n,39
O=[N+]([O-])c1cc(Br)cc(C=Nc2ccc3c(c2)OCO3)c1O,n,n,n,40.9,n,n,51.8
CCCn1c(N2CCN(Cc3ccc(Cl)cc3)CC2)nc2ccccc21,n,n,n,n,n,n,x
COc1ccccc1NC(=O)COC(=O)c1ccc([N+](=O)[O-])s1,26,n,n,37,n,38,n
CCCCN(C(=O)CCC(=O)Nc1cc(C)on1)C(C(=O)NC1CCCC1)c1ccccc1OCC (configuration not stated),n,n,n,n,n,n,x
O=C(NN=C1CCN(Cc2ccccc2)CC1)c1ccccc1O,n,n,n,n,n,n,x
Cc1ccc(NC(=O)N/C=C/c2ccccc2)cc1,n,n,n,39,n,n,n
C=CCC[C@H](Cc1ccc(F)cc1)C(=O)OC[C@@H](Cc1c[nH]c2ccccc12)NC(=O)[C@H](CC=C)CC(=O)N(CCO)Cc1ccccc1,n,n,x,n,x,n,x
COc1cc(C=NO)nc(-c2ccccn2)c1,n,n,x,x,x,n,x
CCC(C)Sc1nc2c(c(=O)[nH]1)C(c1cccs1)C1=C(CCCC1=O)N2 (configuration not stated),n,n,n,38,n,n,n
Cc1cccc(NC(=O)CN2CCN(C(=O)CNC(=O)Cc3cccc4ccccc34)CC2)c1C,n,n,x,48,x,n,n
CC(=O)N1CC=C2C(C#N)=C(N)C(C#N)(C#N)C(CCc3ccccc3)C2C1 (configuration not stated),n,n,n,n,n,n,x
CCOc1ccc(OCCC(=O)OCC(=O)N2CCN(S(=O)(=O)c3ccc(C)cc3)CC2)cc1,n,n,x,n,x,n,x
CCCCNC(=O)c1sc(=S)n2c1[nH]c(=O)c1ccc(C(=O)NCCc3ccc(OC)c(OC)c3)cc12,n,n,n,40,n,n,42
O=C(Cn1nc(Cc2cccnc2)c2ccccc2c1=O)Nc1cc(F)ccc1F,n,n,n,n,n,n,x
COc1cccc(N=Nc2ccc(O)c3ncccc23)c1,n,n,n,60,n,n,25
CC(=O)N1CCN(C(=O)c2ccc(S(=O)(=O)Nc3cccc(C(F)(F)F)c3)cc2)CC1,n,n,x,n,x,n,x
CCOC(=O)C1=C(C)N(CCCCCC(=O)O)C(=O)NC1c1cccc([N+](=O)[O-])c1 (configuration not stated),n,n,n,n,n,n,x
CC1(OC(=O)c2cccs2)C(=O)C=C2C=C(C3CC3)OC=C2C1=O (configuration not stated),n,n,x,n,x,n,x
Cc1ccc(N2CC(C(=O)N(C)CC(=O)Nc3ccc(Cl)c(C(F)(F)F)c3)CC2=O)cc1 (configuration not stated),n,n,x,n,x,n,x
CCNc1ccc(Br)cc(C(=O)/C=C/c2ccc3c(c2)OCO3)c1=O,n,n,n,48,n,36,n
Cn1cccc1/C=N/N1CCN(Cc2cccc3ccccc23)CC1,n,n,n,46,n,n,n
